# Reference: ChEMBL document CHEMBL1151475, “Thiopurine drugs azathioprine and 6-mercaptopurine inhibit Mycobacterium paratuberculosis growth in vitro” (2008)
# Assays:
# [1] = system: Mycobacterium avium subsp. paratuberculosis; assay: Antituberculosis activity against Mycobacterium paratuberculosis ATCC 19698 isolated from bovine assessed as lowest drug level producing inhibition at 10^6 CFU of inoculum by MGIT 960 susceptibility test; type: functional
# Procedure, shortened: (§1)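 M. paratuberculosis ATCC 19698 at 10^6 CFU per MGIT ParaTB tube in duplicate, drugs at final 1.0–64.0 μg/ml, 37°C in MGIT 960. Inhibition is the lowest concentration whose time to detection exceeds the 1:100 diluted-inoculum solvent control. No detectable growth means the tube never signals positive through 56 days.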
# [2] = system: Mycobacterium avium subsp. paratuberculosis; assay: Antituberculosis activity against Mycobacterium paratuberculosis ATCC 19698 isolated from bovine assessed as minimum drug level resulting in no detectable growth at 10^6 CFU of inoculum after 56 days by MGIT 960 susceptibility test; type: functional; procedure, shortened: as §1
# [3] = system: Mycobacterium avium subsp. paratuberculosis; assay: Antituberculosis activity against Mycobacterium paratuberculosis JTC303 isolated from bovine assessed as minimum drug level required for inhibition by MGIT 960 susceptibility test; type: functional
# Procedure, shortened: (§2)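 10^5 to 10^6 CFU from single-cell suspensions inoculated in duplicate into MGIT ParaTB medium with supplement and egg yolk. Drugs were at final 0.5–64.0 μg/ml, with 128.0 μg/ml added for some strains. Tubes were incubated at 37°C in MGIT 960. Inhibition is the lowest concentration giving a time to detection longer than a drug-free 1:100 inoculum control. Killing is no positive signal through 56 days.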
# [4] = system: Mycobacterium avium subsp. paratuberculosis; assay: Antituberculosis activity against Mycobacterium paratuberculosis JTC303 isolated from bovine assessed as minimum drug level required for killing after 56 days by MGIT 960 susceptibility test; type: functional; procedure, shortened: as §2
# [5] = system: Mycobacterium avium subsp. paratuberculosis; assay: Antituberculosis activity against Mycobacterium paratuberculosis UCF-4 isolated from Crohn's disease patient assessed as minimum drug level required for inhibition by MGIT 960 susceptibility test; type: functional; procedure, shortened: as §2
# [6] = system: Mycobacterium avium subsp. paratuberculosis; assay: Antituberculosis activity against Mycobacterium paratuberculosis UCF-4 isolated from Crohn's disease patient assessed as minimum drug level required for killing after 56 days by MGIT 960 susceptibility test; type: functional; procedure, shortened: as §2
# [7] = system: Mycobacterium avium subsp. paratuberculosis; assay: Antituberculosis activity against Mycobacterium paratuberculosis UCF-7 isolated from Crohn's disease patient assessed as minimum drug level required for killing after 56 days by MGIT 960 susceptibility test; type: functional; procedure, shortened: as §2
# [8] = system: Mycobacterium avium subsp. paratuberculosis; assay: Antituberculosis activity against Mycobacterium paratuberculosis B213 isolated from bovine assessed as minimum drug level required for inhibition by MGIT 960 susceptibility test; type: functional; procedure, shortened: as §2
# [9] = system: Mycobacterium avium subsp. paratuberculosis; assay: Antituberculosis activity against Mycobacterium paratuberculosis B236 isolated from bovine assessed as minimum drug level required for killing after 56 days by MGIT 960 susceptibility test; type: functional; procedure, shortened: as §2
# [10] = system: Mycobacterium avium subsp. paratuberculosis; assay: Antituberculosis activity against Mycobacterium paratuberculosis B238 isolated from bovine assessed as minimum drug level required for inhibition by MGIT 960 susceptibility test; type: functional; procedure, shortened: as §2
# [11] = system: Mycobacterium avium subsp. paratuberculosis; assay: Antituberculosis activity against Mycobacterium paratuberculosis B238 isolated from bovine assessed as minimum drug level required for killing after 56 days by MGIT 960 susceptibility test; type: functional; procedure, shortened: as §2
# Mycobacterium avium [12] = assay: Antituberculosis activity against Mycobacterium avium ATCC 35712 isolated from chicken assessed as minimum drug level required for inhibition by MGIT 960 susceptibility test; type: functional; procedure, shortened: as §2
# [13] = system: Mycobacterium avium subsp. paratuberculosis; assay: Antituberculosis activity against Mycobacterium paratuberculosis UCF-8 isolated from Crohn's disease patient assessed as minimum drug level required for killing after 56 days by MGIT 960 susceptibility test; type: functional; procedure, shortened: as §2
# [14] = system: Mycobacterium avium subsp. paratuberculosis; assay: Antituberculosis activity against Mycobacterium paratuberculosis B244 isolated from bovine assessed as minimum drug level required for killing after 56 days by MGIT 960 susceptibility test; type: functional; procedure, shortened: as §2
# Mycobacterium avium [15] = assay: Antituberculosis activity against Mycobacterium avium ATCC 25291 isolated from chicken assessed as minimum drug level required for inhibition by MGIT 960 susceptibility test; type: functional; procedure, shortened: as §2
# Mycobacterium avium [16] = assay: Antituberculosis activity against Mycobacterium avium ATCC 25291 isolated from chicken assessed as minimum drug level required for killing within 15 days by MGIT 960 susceptibility test; type: functional
# Mycobacterium avium [17] = assay: Antituberculosis activity against Mycobacterium avium 104 isolated from AIDS patient assessed as minimum drug level required for killing within 15 days by MGIT 960 susceptibility test; type: functional
# Mycobacterium avium [18] = assay: Antituberculosis activity against Mycobacterium avium JTC48627 isolated from bison fecal sample assessed as minimum drug level required for inhibition by MGIT 960 susceptibility test; type: functional, Feces; procedure, shortened: as §2
# Mycobacterium avium [19] = assay: Antituberculosis activity against Mycobacterium avium JTC981 isolated from bongo fecal sample assessed as minimum drug level required for inhibition by MGIT 960 susceptibility test; type: functional, Feces; procedure, shortened: as §2
# Mycobacterium avium [20] = assay: Antituberculosis activity against Mycobacterium avium EPA3 isolated from water assessed as minimum drug level required for killing within 15 days by MGIT 960 susceptibility test; type: functional
# Mycobacterium avium [21] = assay: Antituberculosis activity against Mycobacterium avium WSLH1544 isolated from water assessed as minimum drug level required for inhibition by MGIT 960 susceptibility test; type: functional; procedure, shortened: as §2
# Mycobacterium avium [22] = assay: Antituberculosis activity against Mycobacterium avium WSLH1544 isolated from water assessed as minimum drug level required for killing within 15 days by MGIT 960 susceptibility test; type: functional
# Mycolicibacterium phlei = assay: Antituberculosis activity against Mycobacterium phlei ATCC 11758 assessed as minimum drug level required for killing after 56 days by MGIT 960 susceptibility test; type: functional
# Procedure, shortened: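 Duplicate MGIT ParaTB tubes with egg yolk and supplement received 10^5 to 10^6 CFU and thiopurine (in 0.05 M NaOH/10 mM PBS) at final 0.5 to 64.0 μg/ml, plus 128.0 μg/ml for some strains. Tubes were incubated at 37°C in the MGIT 960. The value is the minimum concentration whose tubes never signalled positive by 56 days.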
# [23] = system: Mycolicibacterium smegmatis; assay: Antituberculosis activity against Mycobacterium smegmatis ATCC 14468 assessed as minimum drug level required for inhibition by MGIT 960 susceptibility test; type: functional
# Procedure, shortened: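 MGIT ParaTB tubes were supplemented with egg yolk and inoculated in duplicate with 10^5 to 10^6 CFU from single-cell suspensions. Thiopurines were dissolved in 0.05 M NaOH in 10 mM PBS and tested at final 0.5 to 64.0 μg/ml, with 128.0 μg/ml added for some strains. Tubes ran at 37°C in the MGIT 960. The value is the lowest concentration giving a time-to-detection longer than a drug-free 1:100 inoculum control.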
# [24] = system: Mycolicibacterium smegmatis; assay: Antituberculosis activity against Mycobacterium smegmatis ATCC 14468 assessed as minimum drug level required for killing after 56 days by MGIT 960 susceptibility test; type: functional; procedure, shortened: as §2
# Escherichia coli [25] = assay: Antituberculosis activity against Escherichia coli ATCC 25922 clinical isolate assessed as minimum drug level required for inhibition by MGIT 960 susceptibility test; type: functional
# Escherichia coli [26] = assay: Antituberculosis activity against Escherichia coli ATCC 25922 clinical isolate assessed as minimum drug level required for killing after 56 days by MGIT 960 susceptibility test; type: functional
# Enterococcus faecalis [27] = assay: Antituberculosis activity against Enterococcus faecalis ATCC 29212 isolated from human urine assessed as minimum drug level required for inhibition by MGIT 960 susceptibility test; type: functional
# Enterococcus faecalis [28] = assay: Antituberculosis activity against Enterococcus faecalis ATCC 29212 isolated from human urine assessed as minimum drug level required for killing after 56 days by MGIT 960 susceptibility test; type: functional
# [29] = system: Mycobacterium avium subsp. paratuberculosis; assay: Antituberculosis activity against Mycobacterium paratuberculosis UCF-7 isolated from Crohn's disease patient assessed as colony counts at 2 ug after 12 days by MGIT 960 susceptibility test; type: functional
# [30] = system: Mycobacterium avium subsp. paratuberculosis; assay: Antituberculosis activity against Mycobacterium paratuberculosis UCF-7 isolated from Crohn's disease patient assessed as colony counts at 4 ug after 12 days by MGIT 960 susceptibility test; type: functional
smiles,measurement,setting,value
Sc1ncnc2nc[nH]c12 [MERCAPTOPURINE ANHYDROUS],Activity,[1],1 µg/mL
same,Activity,[2],32 µg/mL
same,Activity,[3],1 µg/mL
same,Activity,[4],32 µg/mL
same,Activity,[5],2 µg/mL
same,Activity,[6],>32 µg/mL
same,Activity,[7],8 µg/mL
same,Activity,[8],4 µg/mL
same,Activity,[9],>32 µg/mL
same,Activity,[10],4 µg/mL
same,Activity,[11],>32 µg/mL
same,Activity,Mycobacterium avium [12],>64 µg/mL
same,Activity,[13],16 µg/mL
same,Activity,[14],>32 µg/mL
same,Activity,Mycobacterium avium [15],>64 µg/mL
same,Activity,Mycobacterium avium [16],>64 µg/mL
same,Activity,Mycobacterium avium [17],>64 µg/mL
same,Activity,Mycobacterium avium [18],32 µg/mL
same,Activity,Mycobacterium avium [19],>64 µg/mL
same,Activity,Mycobacterium avium [20],>64 µg/mL
same,Activity,Mycobacterium avium [21],8 µg/mL
same,Activity,Mycobacterium avium [22],>64 µg/mL
same,Activity,Mycolicibacterium phlei,16 µg/mL
same,Activity,[23],>128 µg/mL
same,Activity,[24],>128 µg/mL
same,Activity,Escherichia coli [25],>128 µg/mL
same,Activity,Escherichia coli [26],>128 µg/mL
same,Activity,Enterococcus faecalis [27],>128 µg/mL
same,Activity,Enterococcus faecalis [28],>128 µg/mL
same,log10CFU/ml,[29],3.87
same,log10CFU/ml,[30],3.19
